Results on one compound are retold here after ChEMBL document CHEMBL4673248, “Discovery and Characterization of BAY 1214784, an Orally Available Spiroindoline Derivative Acting as a Potent and Selective Antagonist of the Human Gonadotropin-Releasing Hormone Receptor as Proven in a First-In-Human Study in Postmenopausal Women” (J Med Chem, 2020).

For orientation: IC50 means the concentration that gives 50% inhibition. In general, Papp A→B refers to how fast a substance crosses the layer from the apical side. As a reminder, the ED50 is the dose at which the effect has come halfway, by size or by number of responders. A word on the Kd: it is a measure of binding affinity in units of concentration.

Bounds are passed on as bounds.

The nature of data set [1]: Intrinsic clearance in Han Wistar rat hepatocytes at 1 uM measured up to 90 mins by LC/MS/MS analysis. It counts as ADME, cell-based, Hepatocyte. The note with it: Han Wistar, read-out: CLH (converted).
The nature of data set [2]: Antagonist activity at cynomolgus monkey GnRH receptor expressed in CHO-K1 cells assessed as inhibition of buserelin-induced response preincubated for 20 mins followed by buserelin addition and measured after 60 mins by TR-FRET assay. Particulars: Macaca fascicularis. Format: cell-based. The method in brief: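 Frozen CHO-K1 cells expressing cynomolgus receptor: thawed, 1 h recovery at 37 °C with IP1-d2 tracer. 5000 cells/well in Ham's F12, 20 min preincubation with compound at rt. Buserelin added at 1× EC80 in HEPES stimulation buffer pH 7.4 with LiCl, 60 min at 37 °C. Lysis with Tb-anti-IP1 antibody (1:20), HTRF IP1 read after 60 min. Duplicates, up to 11 concentrations.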
For orientation: Time-resolved FRET reads energy transfer from a long-lived donor to a nearby acceptor.

Data set [3] in a line: Apparent permeability across apical to basolateral side in human Caco2 cells at 2 uM measured after 2 hrs by LC-MS/MS analysis. It counts as ADME, cell-based. The note with it: Caco-2. The gist of the method: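 Caco-2 monolayers grown 15 d, integrity checked by TEER. Compound 2 µM added apical or basolateral in FCS-free HEPES carbonate buffer pH 7.2, incubated 2 h at 37 °C. Both compartments sampled before and after, analysed by LC-MS/MS after MeOH precipitation. Papp computed from receiver peak area, surface area and time. Efflux ratio taken as Papp B–A/Papp A–B.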
Background: Passage across Caco-2 layers is used to estimate intestinal permeability.

The target in data set [4] is Voltage-gated inwardly rectifying potassium channel KCNH2 (Homo sapiens, UniProt Q12809). As to the kind of experiment: Inhibition of human ERG expressed in HEK293 cells assessed as reduction in channel inward tail current by whole cell voltage clamp assay. It counts as cell-based.
For data set [5], the system named is Rattus norvegicus. As to the kind of experiment: Suppression of ovariectomized-induced increase in plasma luteinizing hormone level in po dosed Wistar Han rat measured up to 24 hrs. It counts as functional. The note with it: time hrs <=24. The gist of the method:
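Ovariectomized rats given single oral doses, range 1 to 30 mg/kg. Plasma LH followed over time, with cetrorelix at 0.1 mg/kg sc as reference. ED50 calculated from the dose-response.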

Data set [6] addresses T1, Gonadotropin-releasing hormone receptor (Homo sapiens, UniProt P30968).
T1 sequence (P30968 whole entry): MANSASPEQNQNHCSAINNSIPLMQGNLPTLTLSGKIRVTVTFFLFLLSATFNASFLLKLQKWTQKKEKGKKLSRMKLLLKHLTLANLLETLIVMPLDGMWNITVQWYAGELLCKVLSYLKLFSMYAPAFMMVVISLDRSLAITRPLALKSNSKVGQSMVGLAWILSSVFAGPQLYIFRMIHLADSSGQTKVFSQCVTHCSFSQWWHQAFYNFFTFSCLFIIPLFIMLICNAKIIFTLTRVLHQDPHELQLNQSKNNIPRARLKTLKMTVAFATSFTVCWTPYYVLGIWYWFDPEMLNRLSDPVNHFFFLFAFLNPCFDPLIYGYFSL
As to the kind of experiment: Inhibition of Tag-lite green-labeled agonist binding to terbium fluorophore-labeled human N-terminal SNAP-tag GnRh receptor expressed in HEK293 cells by TR-FRET assay. Format: cell-based. The method in brief: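 Frozen transiently transfected HEK293 with Tb-labelled SNAP-tag hGnRH-R, 5.6 × 10^4 cells/well in Tag-lite buffer. Green-labelled agonist 4 nM. Nonspecific wells received buserelin 10 µM. Incubated 60 min at rt, TR-FRET 520/495 nm ratio read.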

Data set [7] addresses Mitogen-activated protein kinase 3 (Homo sapiens, UniProt P27361). As to the kind of experiment: Inhibition of MAPK3 (unknown origin).
Data set [8] can be described thus: Clearance in dog liver microsomes. It counts as ADME, Canis lupus familiaris, Microsome. (Liver microsomes are a subcellular fraction often used to study metabolism.)
Data set [9] is described as follows: Maximum oral bioavailability in human liver microsomes based well stirred liver model at 1 uM measured after 2 to 60 mins in presence of NADP generating system by LC-MS/MS analysis. Format: ADME, Microsome. Particulars: time 2-60 min, read-out: Fmax. The method in brief: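 Human liver microsomes at 0.5 mg/mL in 100 mM phosphate pH 7.4, 37 °C, G6P/NADP/G6PDH cofactor mix. Compound 1 µM, sampled at 2, 8, 16, 30, 45 and 60 min into cold MeOH, LC-MS/MS. Half-life to intrinsic clearance. Fmax from well-stirred model with liver blood flow 1.32 L/h/kg.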

The nature of data set [10]: Maximum oral bioavailability in dog liver microsomes based well stirred liver model. Format: ADME, Canis lupus familiaris, Microsome. The note with it: read-out: Fmax.
The nature of data set [11]: Clearance in human hepatocytes. It counts as ADME, cell-based, Hepatocyte.
Data set [12] can be described thus: Clearance in dog hepatocytes. It counts as ADME, cell-based, Canis lupus familiaris, Hepatocyte.
Data set [13] is described as follows: Clearance in cynomolgus monkey hepatocytes. Format: ADME, cell-based, Macaca fascicularis, Hepatocyte.
A short description of data set [14]: Maximum oral bioavailability in dog hepatocytes. Format: ADME, Canis lupus familiaris, Hepatocyte. Particulars: read-out: Fmax.
Data set [15] deals with T2, Cytochrome P450 1A2 (Homo sapiens, UniProt P05177).
T2 sequence (P05177 whole entry): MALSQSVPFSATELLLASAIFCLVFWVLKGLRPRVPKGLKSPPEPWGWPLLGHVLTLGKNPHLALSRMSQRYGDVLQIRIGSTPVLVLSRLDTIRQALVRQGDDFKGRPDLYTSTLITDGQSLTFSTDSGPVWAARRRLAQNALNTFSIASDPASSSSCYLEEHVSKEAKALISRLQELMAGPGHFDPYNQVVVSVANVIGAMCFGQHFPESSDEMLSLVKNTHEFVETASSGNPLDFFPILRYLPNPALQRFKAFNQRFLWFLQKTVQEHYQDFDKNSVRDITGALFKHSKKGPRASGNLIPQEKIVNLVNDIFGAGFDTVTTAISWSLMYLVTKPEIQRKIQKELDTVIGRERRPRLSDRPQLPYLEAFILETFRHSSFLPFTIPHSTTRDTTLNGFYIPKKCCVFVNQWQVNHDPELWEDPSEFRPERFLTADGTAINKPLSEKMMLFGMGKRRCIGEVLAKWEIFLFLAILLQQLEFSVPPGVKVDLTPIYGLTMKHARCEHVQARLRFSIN
As to the kind of experiment: Inhibition of CYP1A2 in human liver microsomes using phenacetin as substrate by LC-MS/MS analysis. It counts as ADME.

Data set [16] addresses Cytochrome P450 2D6 (Homo sapiens, UniProt P10635). Description: Inhibition of CYP2D6 in human liver microsomes using dextromethorphan as substrate by LC-MS/MS analysis. Format: ADME.
The target of data set [17] is T1, Gonadotropin-releasing hormone receptor. As to the kind of experiment: Inhibition of Tag-lite green-labeled agonist binding to terbium fluorophore-labeled human N-terminal SNAP-tag GnRh receptor expressed in HEK293 cells assessed as dissociation constant by TR-FRET assay. It counts as cell-based.

Mitogen-activated protein kinase 3, sequence (P27361 whole entry): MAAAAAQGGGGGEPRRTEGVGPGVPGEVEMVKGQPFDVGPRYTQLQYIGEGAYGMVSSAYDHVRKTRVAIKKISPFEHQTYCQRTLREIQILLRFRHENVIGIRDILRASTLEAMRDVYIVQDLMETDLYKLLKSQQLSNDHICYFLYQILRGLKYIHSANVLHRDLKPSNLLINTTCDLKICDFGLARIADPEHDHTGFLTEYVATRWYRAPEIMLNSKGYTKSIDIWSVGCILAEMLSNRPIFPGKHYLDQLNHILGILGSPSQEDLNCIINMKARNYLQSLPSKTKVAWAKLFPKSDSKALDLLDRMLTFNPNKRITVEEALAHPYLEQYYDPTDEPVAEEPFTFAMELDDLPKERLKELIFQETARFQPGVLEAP
Cytochrome P450 2D6, sequence (P10635 whole entry): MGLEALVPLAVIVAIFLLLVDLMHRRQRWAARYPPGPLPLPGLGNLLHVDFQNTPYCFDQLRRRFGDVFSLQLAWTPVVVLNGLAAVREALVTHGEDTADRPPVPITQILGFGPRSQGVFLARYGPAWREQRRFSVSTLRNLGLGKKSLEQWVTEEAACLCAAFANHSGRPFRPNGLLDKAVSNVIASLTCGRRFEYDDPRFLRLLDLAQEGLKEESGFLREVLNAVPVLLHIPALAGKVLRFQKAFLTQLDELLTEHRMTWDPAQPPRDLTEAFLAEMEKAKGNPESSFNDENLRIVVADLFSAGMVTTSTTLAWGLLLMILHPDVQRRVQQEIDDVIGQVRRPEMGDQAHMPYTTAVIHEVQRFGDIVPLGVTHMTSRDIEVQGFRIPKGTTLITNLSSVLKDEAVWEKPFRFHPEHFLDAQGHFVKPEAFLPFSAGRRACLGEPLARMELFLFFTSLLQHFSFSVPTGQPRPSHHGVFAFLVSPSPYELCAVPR
Voltage-gated inwardly rectifying potassium channel KCNH2, sequence (Q12809 whole entry): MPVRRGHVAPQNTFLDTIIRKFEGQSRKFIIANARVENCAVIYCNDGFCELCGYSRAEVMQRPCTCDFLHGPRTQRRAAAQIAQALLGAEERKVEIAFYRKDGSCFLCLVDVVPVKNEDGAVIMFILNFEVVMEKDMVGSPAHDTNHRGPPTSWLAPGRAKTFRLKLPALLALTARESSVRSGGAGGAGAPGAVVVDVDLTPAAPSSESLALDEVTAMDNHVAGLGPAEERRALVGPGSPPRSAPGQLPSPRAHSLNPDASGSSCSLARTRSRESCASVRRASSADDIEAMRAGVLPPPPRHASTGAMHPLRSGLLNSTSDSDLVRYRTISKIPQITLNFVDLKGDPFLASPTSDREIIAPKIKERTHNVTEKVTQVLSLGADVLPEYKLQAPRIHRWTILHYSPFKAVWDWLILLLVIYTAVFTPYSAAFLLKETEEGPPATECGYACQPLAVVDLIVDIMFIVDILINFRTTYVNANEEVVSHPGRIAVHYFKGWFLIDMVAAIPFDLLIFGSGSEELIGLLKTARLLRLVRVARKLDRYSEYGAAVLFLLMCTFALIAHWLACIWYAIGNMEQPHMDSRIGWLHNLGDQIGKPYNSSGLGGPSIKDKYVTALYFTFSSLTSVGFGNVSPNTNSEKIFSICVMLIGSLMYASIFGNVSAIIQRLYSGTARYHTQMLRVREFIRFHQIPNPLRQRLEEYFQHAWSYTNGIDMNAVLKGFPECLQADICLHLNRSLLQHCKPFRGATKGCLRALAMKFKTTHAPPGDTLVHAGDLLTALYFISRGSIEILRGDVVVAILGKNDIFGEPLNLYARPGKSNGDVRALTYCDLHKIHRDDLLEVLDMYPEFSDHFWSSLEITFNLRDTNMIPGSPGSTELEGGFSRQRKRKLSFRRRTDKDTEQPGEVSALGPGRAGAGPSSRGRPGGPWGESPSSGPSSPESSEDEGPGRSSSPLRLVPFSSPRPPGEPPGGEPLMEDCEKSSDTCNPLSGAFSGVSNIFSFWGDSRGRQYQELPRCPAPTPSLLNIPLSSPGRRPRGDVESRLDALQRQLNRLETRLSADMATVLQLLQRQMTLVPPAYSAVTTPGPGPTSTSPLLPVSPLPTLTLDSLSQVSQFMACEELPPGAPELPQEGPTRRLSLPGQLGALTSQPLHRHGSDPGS

For the compound `O=C(NCc1ncc(C(F)(F)F)cc1Cl)c1ccc2c(c1)C1(CCS(=O)(=O)CC1)[C@H](C1CC1)N2S(=O)(=O)c1ccc(F)cc1` [BAY-784], the CLint scaled at 1 µM in [1] is 12.5 mL/min/kg. Also, the IC50 in [2] was 35 nM; in [4] it was > 10000 nM; in data set [6] it was 27 nM; in data set [7], 4900 nM; in [15], > 10000 nM; in data set [16] it was > 10000 nM. The Papp A→B at 2 h, 2 µM in data set [3] stood at 1.3 ×10⁻⁶ cm/s. The ED50 in [5] turned out to be 4.5 mg/kg. The CLH in data set [8] was 5.33 mL/min/kg; in [11] it was 1.7 mL/min/kg; in [12], 12.2 mL/min/kg; in [13], 11.8 mL/min/kg. For the same compound, the Fh at 1 µM in [9] was determined as 100%. Moreover, the results for the Fh in data set [10] and in data set [14] were 85% and 65%, respectively. Moreover, in data set [17], the dissociation constant Kd came out at 9.83 nM.
